Laboratory results published in ChEMBL document CHEMBL1140586, “Design and synthesis of a functionally selective D3 agonist and its in vivo delivery via the intranasal route” (Bioorg Med Chem Lett, 2007).

Columns and labels:
[1] = target: D(2) dopamine receptor (Homo sapiens, UniProt P14416); assay: Agonist activity at human recombinant dopamine D2 receptor expressed in rat pituitary cells assessed as inhibition of forskolin-stimulated cAMP accumulation; type: functional, cell-based, Pituitary gland cell
Sequence of D(2) dopamine receptor (P14416 whole entry): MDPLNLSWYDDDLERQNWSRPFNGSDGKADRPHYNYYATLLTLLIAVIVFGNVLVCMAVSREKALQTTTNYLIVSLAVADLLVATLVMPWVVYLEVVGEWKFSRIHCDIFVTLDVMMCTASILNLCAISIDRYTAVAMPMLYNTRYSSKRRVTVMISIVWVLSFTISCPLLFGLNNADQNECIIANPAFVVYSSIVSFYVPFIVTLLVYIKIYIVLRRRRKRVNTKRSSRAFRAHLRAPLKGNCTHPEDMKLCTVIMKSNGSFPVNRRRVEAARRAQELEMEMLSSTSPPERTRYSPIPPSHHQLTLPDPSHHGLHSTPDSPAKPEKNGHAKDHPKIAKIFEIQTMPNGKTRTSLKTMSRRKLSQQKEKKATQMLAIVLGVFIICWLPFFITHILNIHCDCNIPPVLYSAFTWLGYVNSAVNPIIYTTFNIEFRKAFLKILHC

[2] = target: D(3) dopamine receptor (Homo sapiens, UniProt P35462); assay: Agonist activity at human recombinant dopamine D3 receptor expressed in CHO cells assessed as inhibition of forskolin-stimulated cAMP accumulation; type: functional, cell-based
Sequence of D(3) dopamine receptor (P35462 whole entry): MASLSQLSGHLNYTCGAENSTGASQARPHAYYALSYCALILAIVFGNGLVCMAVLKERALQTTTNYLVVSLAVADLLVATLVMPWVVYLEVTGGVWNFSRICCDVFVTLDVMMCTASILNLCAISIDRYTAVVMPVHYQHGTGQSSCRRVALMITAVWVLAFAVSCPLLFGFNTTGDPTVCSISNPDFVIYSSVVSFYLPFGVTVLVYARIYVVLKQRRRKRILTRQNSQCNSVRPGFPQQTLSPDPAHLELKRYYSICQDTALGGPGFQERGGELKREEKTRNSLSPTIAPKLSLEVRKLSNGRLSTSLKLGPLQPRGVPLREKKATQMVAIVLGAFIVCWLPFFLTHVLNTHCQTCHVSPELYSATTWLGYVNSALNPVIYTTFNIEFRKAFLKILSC

[3] = Stability in human hepatocytes; type: ADME, cell-based, Liver, Hepatocyte
Procedure, shortened: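 Rat, dog and human hepatocyte incubations; read-out was the disappearance half-life of parent compound, in minutes.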

[4] = Clearance in human; type: ADME, organism-based; details: in vivo
[5] = Clearance in rat; type: ADME, organism-based; details: in vivo

SMILES | EC50 [1] [µM] | EC50 [2] [µM] | further results
CCCN1CCOC(c2cccc(NS(C)(=O)=O)c2)C1 (stereo not drawn) | > 1 | > 1 | 
CCCN1CCOC(c2cccc(C(=O)O)c2)C1 (stereo not drawn) | > 10 | > 1 | 
CCCN1CCO[C@H](c2ccc(F)c(O)c2)C1 | > 10 | 0.036 | half-life [3]: 21 min; Emax [2]: > 90%
CCCN1CCOC(c2ccc(O)c(CO)c2)C1 (stereo not drawn) |  | > 1 | 
CCCN1CCOC(c2ccc(O)c(C#N)c2)C1 (stereo not drawn) |  | > 1 | 
CNC[C@H](O)c1cccc(O)c1 [PHENYLEPHRINE] |  |  | clearance [4]: 30 mL/min/kg
CCCN1CCOC(c2cc(O)cc(C(N)=O)c2)C1 (stereo not drawn) |  | > 10 | 
CCCN1CCO[C@H](c2cc(O)cc(O)c2)C1 | > 10 | 0.032 | Emax [2]: > 90%; clearance [5]: 188 mL/min/kg
CCCN1CCOC(c2cccc(N)c2)C1 (stereo not drawn) | > 1 | > 1 | 
CCN1CCOC(c2cccc(O)c2)C1 (stereo not drawn) | > 30 | 0.547 | 
CCCN1CCOC(c2ccc(Cl)c(O)c2)C1 (stereo not drawn) |  | > 0.688 | 
CCCN1CCO[C@@H](c2cc(O)cc(O)c2)C1 | > 10 | > 10 | 
